# Experimental data as given in ChEMBL document CHEMBL1149758, “N-[2-(5,5-dimethyl-1,3-dioxane-2-yl)ethyl]amino acids: their synthesis, anti-inflammatory evaluation and QSAR analysis” (Eur J Med Chem, 2008).
# Calls of active or inactive are those of the source. The rule behind the calls is not given here.
# System: Mus musculus
# Assay: Antiinflammatory activity against xylene-induced ear edema in ICR mouse at 20 mg/kg, po
# Type: functional, organism-based
# Parameters: dose 20 mg/kg
# Method in brief: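 Mice dosed orally with compound suspended in CMC (2.0 mg/mL), vehicle group given CMC, aspirin in CMC as positive control; 30 min later 0.03 mL xylene applied to both surfaces of right ear, left ear untreated. After 2 h mice killed, 7 mm ear punches weighed; edema = right minus left section weight, expressed as % inhibition. n = 11; ANOVA, p < 0.05.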
row,SMILES,Activity
1,CC1(C)COC(CCN[C@@H](Cc2c[nH]c3ccccc23)C(=O)O)OC1,Active
2,CC1(C)COC(CCN[C@@H](CCCCN)C(=O)O)OC1,Active
3,CC1(C)COC(CCN[C@@H](CC(N)=O)C(=O)O)OC1,Active
4,CC1(C)COC(CCN[C@@H](CCC(N)=O)C(=O)O)OC1,Active
5,CC(C)[C@H](NCCC1OCC(C)(C)CO1)C(=O)O,Active
6,CC(C)C[C@H](NCCC1OCC(C)(C)CO1)C(=O)O,Active
7,CC1(C)COC(CCN2CCC[C@H]2C(=O)O)OC1,Active
8,CC1(C)COC(CCN[C@@H](CCC(=O)O)C(=O)O)OC1,Active
9,CC1(C)COC(CCN[C@@H](Cc2ccccc2)C(=O)O)OC1,Active
10,C[C@@H](O)[C@H](NCCC1OCC(C)(C)CO1)C(=O)O,Active
11,CC1(C)COC(CCN[C@@H](CO)C(=O)O)OC1,Active
12,CSCC[C@H](NCCC1OCC(C)(C)CO1)C(=O)O,Active
13,C[C@H](NCCC1OCC(C)(C)CO1)C(=O)O,Active
14,CC1(C)COC(CCN[C@@H](CC(=O)O)C(=O)O)OC1,Active
15,CC1(C)COC(CCNCC(=O)O)OC1,Active
16,CC1(C)COC(CCN[C@@H](Cc2c[nH]cn2)C(=O)O)OC1,Active
17,CC[C@H](C)[C@H](NCCC1OCC(C)(C)CO1)C(=O)O,Active
18,CC1(C)COC(CCN[C@@H](CCCNC(=N)N)C(=O)O)OC1,Active
19,CC1(C)COC(CCN[C@@H](Cc2ccc(O)cc2)C(=O)O)OC1,Active
